# From ChEMBL document CHEMBL4334424, “The winding road of the uvaretin class of natural products: from total synthesis to bioactive agent discovery” (Medchemcomm, 2019)
# pIC50: −log10 of the molar value. Calls of active or inactive are those of the source. The rule behind the calls is not given here.
# Test system: MIA PaCa-2
# Assay: Cytotoxicity against human MIAPaCa2 cells assessed as combinational index at 5 uM incubated for 72 hrs in presence of 200 uM 6TP by alamar blue assay
# Assay type: functional
# Details: not given
# Outline: (§1)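 Combination assay in 96-well plates with 100 μL final volume and 1% DMSO. Two test-compound concentrations were crossed with five 6TP concentrations, then cells were added (4000/well adherent, 7000/well suspension). Plates ran 72 h at 37 °C, 5% CO2, with Alamar Blue viability read-out and ≥3 independent experiments. Combination index was calculated by the Chou–Talalay method.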
row,SMILES,CI
1,COCOc1cc(O)c(C(=O)/C=C/c2ccccc2)c(OCOC)c1,1.43
2,COCOc1cc(OCOC)c(C(=O)/C=C/c2ccccc2)c(OCOC)c1,2.09

# Test system: HCT-116
# Assay: Cytotoxicity against human HCT116 cells assessed as reduction in cell viability incubated for 72 hrs in presence of etoposide by alamar blue assay
# Assay type: functional, cell-based
# Details: not given
# Outline: (§2)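 Same combination format as the 6TP study, with the cytotoxic partner (doxorubicin, etoposide or paclitaxel) combined with test compound. Cells were at 4000/well (adherent) in 100 μL, 1% DMSO, for 72 h at 37 °C, 5% CO2, with Alamar Blue viability read-out. Combination index was derived by the Chou–Talalay protocol and reported as a median.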
row,SMILES,Activity
1,COc1cc(O)c(Cc2ccccc2O)c(O)c1C(=O)/C=C/c1ccccc1,inactive

# Test system: MIA PaCa-2
# Assay: Cytotoxicity against human MIAPaCa2 cells assessed as cell viability at 2.5 uM incubated for 72 hrs in presence of 100 uM 6TP by alamar blue assay (reference value: 30.7 %)
# Assay type: functional
# Details: not given
# Outline: as §1
row,SMILES,Activity [%]
1,COCOc1cc(O)c(C(=O)/C=C/c2ccccc2)c(OCOC)c1,15.2
2,COCOc1cc(OCOC)c(C(=O)/C=C/c2ccccc2)c(OCOC)c1,17.6

# Test system: A549
# Assay: Cytotoxicity against human A549 cells assessed as reduction in cell viability incubated for 72 hrs by alamar blue assay
# Assay type: functional, cell-based
# Details: A549, 72 h
# Outline: (§3)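 Adherent cells were seeded at 1500 cells/well in 384-well plates and allowed 2–3 h to attach. Compounds in DMSO, diluted in media over 31.6 nM–200 μM, were tested in triplicate for 72 h continuous exposure at 37 °C, 5% CO2. Alamar Blue was added for the final 3 h and fluorescence read (ex 560/em 590 nm). IC50 was fitted from ≥3 independent experiments.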
row,SMILES,pIC50
1,COc1cc(O)c(Cc2ccccc2O)c(O)c1C(=O)/C=C/c1ccccc1,5.37
2,COCOc1cc(O)c(C(=O)/C=C/c2ccccc2)c(OCOC)c1,< 4.70
3,COCOc1cc(OCOC)c(C(=O)/C=C/c2ccccc2)c(OCOC)c1,5.08

# Test system: MIA PaCa-2
# Assay: Cytotoxicity against human MIAPaCa2 cells assessed as combinational index at 2.5 uM incubated for 72 hrs in presence of 100 uM 6TP by alamar blue assay
# Assay type: functional
# Details: not given
# Outline: as §1
row,SMILES,CI
1,COCOc1cc(O)c(C(=O)/C=C/c2ccccc2)c(OCOC)c1,2.18
2,COCOc1cc(OCOC)c(C(=O)/C=C/c2ccccc2)c(OCOC)c1,0.96

# Test system: MIA PaCa-2
# Assay: Cytotoxicity against human MIAPaCa2 cells assessed as combinational index at 2.5 uM incubated for 72 hrs in presence of 200 uM 6TP by alamar blue assay
# Assay type: functional
# Details: not given
# Outline: as §1
row,SMILES,CI
1,COCOc1cc(O)c(C(=O)/C=C/c2ccccc2)c(OCOC)c1,2.16
2,COCOc1cc(OCOC)c(C(=O)/C=C/c2ccccc2)c(OCOC)c1,1.79

# Test system: MIA PaCa-2
# Assay: Cytotoxicity against human MIAPaCa2 cells assessed as cell viability at 5 uM incubated for 72 hrs by alamar blue assay (reference value: 0 %)
# Assay type: functional
# Details: MIA PaCa-2, 72 h, read-out: Activity
# Outline: as §1
row,SMILES,viability at 5 µM [%]
1,COCOc1cc(O)c(C(=O)/C=C/c2ccccc2)c(OCOC)c1,7.2
2,COCOc1cc(OCOC)c(C(=O)/C=C/c2ccccc2)c(OCOC)c1,20

# Test system: MIA PaCa-2
# Assay: Cytotoxicity against human MIAPaCa2 cells assessed as combinational index at 2.5 uM incubated for 72 hrs in presence of 50 uM 6TP by alamar blue assay
# Assay type: functional
# Details: not given
# Outline: as §1
row,SMILES,CI
1,COCOc1cc(O)c(C(=O)/C=C/c2ccccc2)c(OCOC)c1,2.04
2,COCOc1cc(OCOC)c(C(=O)/C=C/c2ccccc2)c(OCOC)c1,0.56

# Test system: HCT-116
# Assay: Cytotoxicity against human HCT116 cells assessed as reduction in cell viability incubated for 72 hrs by alamar blue assay
# Assay type: functional, cell-based
# Details: HCT-116, 72 h
# Outline: as §3
row,SMILES,pIC50
1,COc1cc(O)c(Cc2ccccc2O)c(O)c1C(=O)/C=C/c1ccccc1,4.71
2,COCOc1cc(O)c(C(=O)/C=C/c2ccccc2)c(OCOC)c1,< 4.70
3,COCOc1cc(OCOC)c(C(=O)/C=C/c2ccccc2)c(OCOC)c1,< 4.70

# Test system: MIA PaCa-2
# Assay: Cytotoxicity against human MIAPaCa2 cells assessed as combinational index at 2.5 uM incubated for 72 hrs in presence of 25 uM 6TP by alamar blue assay
# Assay type: functional
# Details: not given
# Outline: as §1
row,SMILES,CI
1,COCOc1cc(O)c(C(=O)/C=C/c2ccccc2)c(OCOC)c1,1.21
2,COCOc1cc(OCOC)c(C(=O)/C=C/c2ccccc2)c(OCOC)c1,0.24

# Test system: HCT-116
# Assay: Cytotoxicity against human HCT116 cells assessed as reduction in cell viability incubated for 72 hrs in presence of 6TP by alamar blue assay
# Assay type: functional, cell-based
# Details: not given
# Outline: as §1
row,SMILES,Activity
1,COc1cc(O)c(Cc2ccccc2O)c(O)c1C(=O)/C=C/c1ccccc1,inactive

# Test system: REH
# Assay: Cytotoxicity against human REH cells assessed as reduction in cell viability incubated for 72 hrs by alamar blue assay
# Assay type: functional, cell-based
# Details: not given
# Outline: (§4)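 Suspension cells (2200/well, 384-well) were added directly onto compound in media with no attachment period. Compounds spanned 31.6 nM–200 μM in triplicate, with 72 h exposure at 37 °C, 5% CO2. Alamar Blue was added for the last 3 h and fluorescence read (ex 560/em 590 nm). IC50 came from ≥3 independent experiments.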
row,SMILES,pIC50
1,COc1cc(O)c(Cc2ccccc2O)c(O)c1C(=O)/C=C/c1ccccc1,< 4.70
2,COCOc1cc(O)c(C(=O)/C=C/c2ccccc2)c(OCOC)c1,< 4.70
3,COCOc1cc(OCOC)c(C(=O)/C=C/c2ccccc2)c(OCOC)c1,< 4.70

# Test system: MIA PaCa-2
# Assay: Cytotoxicity against human MIAPaCa2 cells assessed as cell viability at 2.5 uM incubated for 72 hrs in presence of 10 uM 6TP by alamar blue assay (reference value: 6.9 %)
# Assay type: functional
# Details: not given
# Outline: as §1
row,SMILES,Activity [%]
1,COCOc1cc(O)c(C(=O)/C=C/c2ccccc2)c(OCOC)c1,7
2,COCOc1cc(OCOC)c(C(=O)/C=C/c2ccccc2)c(OCOC)c1,14.2

# Test system: HCT-116
# Assay: Cytotoxicity against human HCT116 cells assessed as reduction in cell viability incubated for 72 hrs in presence of doxorubicin by alamar blue assay
# Assay type: functional, cell-based
# Details: not given
# Outline: as §2
row,SMILES,Activity
1,COc1cc(O)c(Cc2ccccc2O)c(O)c1C(=O)/C=C/c1ccccc1,inactive

# Test system: MIA PaCa-2
# Assay: Cytotoxicity against human MIAPaCa2 cells assessed as reduction in cell viability incubated for 72 hrs by alamar blue assay
# Assay type: functional, cell-based
# Details: MIA PaCa-2, 72 h
# Outline: as §3
row,SMILES,pIC50
1,COc1cc(O)c(Cc2ccccc2O)c(O)c1C(=O)/C=C/c1ccccc1,5.29
2,COCOc1cc(O)c(C(=O)/C=C/c2ccccc2)c(OCOC)c1,5.11
3,COCOc1cc(OCOC)c(C(=O)/C=C/c2ccccc2)c(OCOC)c1,4.93

# Test system: U-937
# Assay: Cytotoxicity against human U937 cells assessed as reduction in cell viability incubated for 72 hrs by alamar blue assay
# Assay type: functional, cell-based
# Details: U-937, 72 h
# Outline: as §4
row,SMILES,pIC50
1,COc1cc(O)c(Cc2ccccc2O)c(O)c1C(=O)/C=C/c1ccccc1,5.64
2,COCOc1cc(O)c(C(=O)/C=C/c2ccccc2)c(OCOC)c1,< 4.70
3,COCOc1cc(OCOC)c(C(=O)/C=C/c2ccccc2)c(OCOC)c1,5.09

# Test system: MIA PaCa-2
# Assay: Cytotoxicity against human MIAPaCa2 cells assessed as cell viability at 5 uM incubated for 72 hrs in presence of 50 uM 6TP by alamar blue assay (reference value: 13.8 %)
# Assay type: functional
# Details: not given
# Outline: as §1
row,SMILES,Activity [%]
1,COCOc1cc(O)c(C(=O)/C=C/c2ccccc2)c(OCOC)c1,13
2,COCOc1cc(OCOC)c(C(=O)/C=C/c2ccccc2)c(OCOC)c1,17

# Test system: MIA PaCa-2
# Assay: Cytotoxicity against human MIAPaCa2 cells assessed as cell viability at 5 uM incubated for 72 hrs in presence of 10 uM 6TP by alamar blue assay (reference value: 6.9 %)
# Assay type: functional
# Details: not given
# Outline: as §1
row,SMILES,Activity [%]
1,COCOc1cc(O)c(C(=O)/C=C/c2ccccc2)c(OCOC)c1,8.1
2,COCOc1cc(OCOC)c(C(=O)/C=C/c2ccccc2)c(OCOC)c1,18.4

# Test system: MIA PaCa-2
# Assay: Cytotoxicity against human MIAPaCa2 cells assessed as combinational index at 5 uM incubated for 72 hrs in presence of 50 uM 6TP by alamar blue assay
# Assay type: functional
# Details: not given
# Outline: as §1
row,SMILES,CI
1,COCOc1cc(O)c(C(=O)/C=C/c2ccccc2)c(OCOC)c1,1.87
2,COCOc1cc(OCOC)c(C(=O)/C=C/c2ccccc2)c(OCOC)c1,0.57

# Test system: MIA PaCa-2
# Assay: Cytotoxicity against human MIAPaCa2 cells assessed as cell viability at 2.5 uM incubated for 72 hrs by alamar blue assay (reference value: 0 %)
# Assay type: functional
# Details: MIA PaCa-2, 72 h, read-out: Activity
# Outline: as §1
row,SMILES,viability at 2.5 µM [%]
1,COCOc1cc(O)c(C(=O)/C=C/c2ccccc2)c(OCOC)c1,6.1
2,COCOc1cc(OCOC)c(C(=O)/C=C/c2ccccc2)c(OCOC)c1,21.1

# Test system: MIA PaCa-2
# Assay: Cytotoxicity against human MIAPaCa2 cells assessed as cell viability at 5 uM incubated for 72 hrs in presence of 25 uM 6TP by alamar blue assay (reference value: 6.4 %)
# Assay type: functional
# Details: not given
# Outline: as §1
row,SMILES,Activity [%]
1,COCOc1cc(O)c(C(=O)/C=C/c2ccccc2)c(OCOC)c1,8.2
2,COCOc1cc(OCOC)c(C(=O)/C=C/c2ccccc2)c(OCOC)c1,17.3

# Test system: MIA PaCa-2
# Assay: Cytotoxicity against human MIAPaCa2 cells assessed as cell viability at 2.5 uM incubated for 72 hrs in presence of 50 uM 6TP by alamar blue assay (reference value: 13.8 %)
# Assay type: functional
# Details: not given
# Outline: as §1
row,SMILES,Activity [%]
1,COCOc1cc(O)c(C(=O)/C=C/c2ccccc2)c(OCOC)c1,9.7
2,COCOc1cc(OCOC)c(C(=O)/C=C/c2ccccc2)c(OCOC)c1,16.9

# Test system: MIA PaCa-2
# Assay: Cytotoxicity against human MIAPaCa2 cells assessed as cell viability at 5 uM incubated for 72 hrs in presence of 100 uM 6TP by alamar blue assay (reference value: 30.7 %)
# Assay type: functional
# Details: not given
# Outline: as §1
row,SMILES,Activity [%]
1,COCOc1cc(O)c(C(=O)/C=C/c2ccccc2)c(OCOC)c1,19.9
2,COCOc1cc(OCOC)c(C(=O)/C=C/c2ccccc2)c(OCOC)c1,19.3

# Test system: MIA PaCa-2
# Assay: Cytotoxicity against human MIAPaCa2 cells assessed as cell viability at 2.5 uM incubated for 72 hrs in presence of 25 uM 6TP by alamar blue assay (reference value: 6.4 %)
# Assay type: functional
# Details: not given
# Outline: as §1
row,SMILES,Activity [%]
1,COCOc1cc(O)c(C(=O)/C=C/c2ccccc2)c(OCOC)c1,7.2
2,COCOc1cc(OCOC)c(C(=O)/C=C/c2ccccc2)c(OCOC)c1,15

# Test system: HeLa
# Assay: Cytotoxicity against human HeLa cells assessed as reduction in cell viability incubated for 72 hrs by alamar blue assay
# Assay type: functional, cell-based
# Details: not given
# Outline: as §3
row,SMILES,pIC50
1,COc1cc(O)c(Cc2ccccc2O)c(O)c1C(=O)/C=C/c1ccccc1,5.34
2,COCOc1cc(O)c(C(=O)/C=C/c2ccccc2)c(OCOC)c1,4.78
3,COCOc1cc(OCOC)c(C(=O)/C=C/c2ccccc2)c(OCOC)c1,4.94

# Test system: MIA PaCa-2
# Assay: Cytotoxicity against human MIAPaCa2 cells assessed as combinational index at 5 uM incubated for 72 hrs in presence of 100 uM 6TP by alamar blue assay
# Assay type: functional
# Details: not given
# Outline: as §1
row,SMILES,CI
1,COCOc1cc(O)c(C(=O)/C=C/c2ccccc2)c(OCOC)c1,1.42
2,COCOc1cc(OCOC)c(C(=O)/C=C/c2ccccc2)c(OCOC)c1,1.01

# Test system: MIA PaCa-2
# Assay: Cytotoxicity against human MIAPaCa2 cells assessed as combinational index at 5 uM incubated for 72 hrs in presence of 25 uM 6TP by alamar blue assay
# Assay type: functional
# Details: not given
# Outline: as §1
row,SMILES,CI
1,COCOc1cc(O)c(C(=O)/C=C/c2ccccc2)c(OCOC)c1,1.13
2,COCOc1cc(OCOC)c(C(=O)/C=C/c2ccccc2)c(OCOC)c1,0.47
